# eIF4E 4G PPI – eIF4E–eIF4G protein interaction inhibitors, primary screen, biochemical, uHTS, TR-FRET, eIF4GI fragment | Eukaryotic translation initiation factor 4E (Mus musculus) + Eukaryotic translation … | TR-FRET eIF4E-eIF4GI(517-606) binding, 2 h | inhibition, % at 21.7 µM | 220,000 compounds, 0.37% hits | AID 782, 2007;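 note: 0% = full FRET control wells and 100% = background wells lacking eIF4GI fragment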
# 14-3-3 Bad PPI – inhibitors of 14-3-3 zeta/Bad binding, primary screen, biochemical, TR-FRET, bovine 14-3-3 zeta | inhibition, % at 21.7 µM | 14-3-3 protein zeta/delta (Bos taurus), P63103 | AID 781, 2007 | TR-FRET 14-3-3zeta/Dy647-pBad peptide displacement, 1 h | 220,000 compounds, 0.71% hits;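 active = inhibition above about 70%, limit read from the data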;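 note: 0% = full 14-3-3 plus peptide FRET controls and 100% = background without 14-3-3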
# EBV gp42 inh – Epstein-Barr virus gp42 inhibitors, primary screen, biochemical, uHTS, fluorescence polarization; Fluorescence polarization binding assay, mP read-out; inhibition, % (tested at 21.74 µM); 220,000 compounds, 0.42% hits; AID 1085, 2008; in the data active = inhibition above about 50%
# Target sequence (Q1HVG2 whole entry, looked up): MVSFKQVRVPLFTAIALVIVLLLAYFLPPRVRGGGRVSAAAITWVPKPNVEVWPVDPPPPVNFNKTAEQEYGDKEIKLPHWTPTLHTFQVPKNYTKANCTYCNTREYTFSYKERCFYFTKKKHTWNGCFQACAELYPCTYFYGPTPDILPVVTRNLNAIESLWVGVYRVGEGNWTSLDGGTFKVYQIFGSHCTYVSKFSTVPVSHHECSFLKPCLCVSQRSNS
# WT yeast gro inh – growth inhibition of WT strain, primary screen, mitochondrial fusion inhibitor project, WT and mutant strains, chemical genetic | 190,000 compounds, 2.1% hits | inhibition, % at 10 µM | AID 1362, 2008 | mitochondrial fusion phenotypic screen; in the data active = inhibition above about 58%; tested in S. cerevisiae
# NCF1 inh – p47phox/p22phox peptide binding inhibitors, primary screen, biochemical, uHTS, NADPH oxidase regulatory subunit. 220,000 compounds, 0.53% hits. AID 1274, 2008. fluorescence polarization, 2 h. inhibition, % at 24.7 µM. Neutrophil cytosol factor 1 (Homo sapiens), P14598;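 note: 0% = p47phox with labelled peptide and 100% = labelled peptide alone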
# RBBP9 inh – human RBBP9 inhibitors, primary screen, biochemical, fluorescence polarization, FP-Rh probe, HTS; inhibition, % at 7.94 µM; 220,000 compounds, 0.2% hits; recombinant RBBP9; Serine hydrolase RBBP9 (Homo sapiens), O75884; AID 1515, 2009;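 active = inhibition above the campaign mean of all tested compounds plus 3 SD, cut at about 14% in these data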;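 note: plate controls were DMSO wells with RBBP9 for no effect and wells lacking RBBP9 protein for full effect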
# Target sequence (O75884 whole entry, looked up): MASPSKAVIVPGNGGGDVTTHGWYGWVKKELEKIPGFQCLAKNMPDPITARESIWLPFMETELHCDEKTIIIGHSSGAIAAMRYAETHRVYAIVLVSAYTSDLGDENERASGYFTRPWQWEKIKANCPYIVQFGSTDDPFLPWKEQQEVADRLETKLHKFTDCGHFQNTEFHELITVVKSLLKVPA
#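 Assay system: recombinant human RBBP9; Reagent: Serine-hydrolase probe FP-Rh, 375 nM pre-mixing; Doses: 7.94 µM single dose, 0.794% DMSO; Incubation: 30 min then 45 min, 25 °C; Detection: fluorescence polarization (mP), excitation 525 nm, emission 598 nm; Evaluation: percent inhibition from mP, scaled between DMSO and no-protein wells.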
# * marks the source's active call; other numbers are inactive results; . = not tested or not shown; [ ] = dose if it differs, or a comment. Only some compounds are listed: those with a hit (about 3.7% of all), similar ones and a draw of the others.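 Rule for the calls, unless noted: active = inhibition above about 30% (limit read from the data); inactive = the rest.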
SMILES,eIF4E 4G PPI,14-3-3 Bad PPI,EBV gp42 inh,WT yeast gro inh,NCF1 inh,RBBP9 inh
COc1ccc(C[C@H]2c3cc(O)c(OC)cc3CC[N+]2(C)[O-])cc1O (some centres not stated),-2,-3,-9,.,-15,.
Cc1cc(NC(=O)C2CCCC2)nc2c1c(=O)oc1ccccc12,0,-6,10,26,9,-3
COc1ccc(C2CCN(Cc3cccnc3)CC2O)cc1 (configuration not stated),-7,0,-12,-9,-18,-4
O=C1CC(c2cccc(Br)c2)c2cc3c(cc2N1)CCC3 (configuration not stated),-10,0,9,87*,-13,-12
NNC(=O)Cn1c(-c2ccccc2)cc(=O)n2ncnc12,2,2,-19,.,-10,1
CC(=O)N(C)c1ccc(OCC(O)Cn2c3ccc(Cl)cc3c3cc(Cl)ccc32)cc1 (configuration not stated),5,-3,-6,77*,-6,-18
CC(NC(=O)CSc1ccccc1C(=O)O)C1CC2CCC1C2 (configuration not stated),-4,-3,-7,16,-3,-9
O=C(NC(=S)NN1CCCCC1c1cccnc1)c1ccc(Cl)cc1Cl (configuration not stated),1,-6,-6,.,-11,-1
Cn1c(=O)c2c(nc(N3CCCCCC3)n2Cc2cccc3ccccc23)n(C)c1=O,5,12,-8,81*,-15,-7
CC(=O)c1cnc(N(C)C)s1,3,-2,-12,0,-4,-1
Cc1cc(N2CCN(C)CC2)nc2ccc(NC(=S)N3CCN(c4ccc(F)cc4)CC3)cc12,-10,-4,-2,0,-15,-3
COc1ccc(C(Nc2ccc(S(=O)(=O)NCC3CCCO3)cc2)C(=O)NC(C)(C)C)cc1OC (configuration not stated),-2,-9,-14,-28,-1,-2
CSCC[C@H](NC(=O)OC(C)(C)C)C(=O)N/N=C/c1ccc2nccnc2c1,3,-3,4,.,3,-4
O=C(COC(=O)c1ccccc1[N+](=O)[O-])c1ccc(C2CCCCC2)cc1,0,-8,-19,60*,-13,-8
CC(C(=O)c1ccccc1)n1c(N2CCOCC2)nc2c1c(=O)n(C)c(=O)n2C (configuration not stated),0,-2,-16,-7,55*,0
NC1=C(c2ccc([N+](=O)[O-])cc2)C(=O)CO1,12,-15,-6,-9,-9,4
CCSc1cc(N2CCCC2)nc(-c2ccccc2Cl)n1,-1,-4,60*,2,4,-5
N#C/C(=C/c1ccc(-c2ccc(S(N)(=O)=O)cc2)o1)c1nc2ccccc2s1,16,65,64*,18,-76,-10
CCCC[C@@H]1CNC(=S)N1CCc1cccc2ccccc12,-2,-5,-1,75*,-5,-7
CCNc1ccc(Br)cc(C(=O)/C=C/c2c(Cl)cccc2Cl)c1=O,10,83*[fluorescence artefact?],-36,11,-5,2
O=S(=O)(N1CCCCC1)N1CCN(CC(O)COc2ccc3cc(Br)ccc3c2)CC1 (configuration not stated),-15,-5,-11,12,-4,-6
COc1ccc(C(=O)/C(C#N)=N/Nc2ccc([N+](=O)[O-])cc2)cc1,10,25,1,65*,-8,3
COc1ccccc1Nc1nc(NCc2ccco2)c2ccccc2n1,0,-1,10,.,-57,-1
CN(Cc1ccccc1)C(=O)CCC(=O)N(C)Cc1ccccc1,1,-2,-14,-7,-15,-1
O=C1/C(=C/C=C/c2ccco2)SC(=S)N1c1ccc(O)cc1,37*,63,9,.,-63,6
